This is an account of results in the RNAGym collection of RNA variant scans (doi:10.1126/science.aae0568).

The chains are these.
B1: tRNA (parent)
chain: GUUCCGUUGGCGUAAUGGUAACGCGUCUCCCUCCUAAGGAGAAGACUGCGGGUUCGAGUCCCGUACGGAACG

Variants at the floor of the assay were thinned out.

Variants of B1 are the subject of this series. Kind of series: yeast fitness relative to wild type (ratio to wild type); higher = fitter; tRNA-Arg(CCU), competitive growth, 37 C, YPD. The gist of the method:
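Gene amplicons from the start population and from each of six end populations were read by 100-nucleotide paired-end sequencing. Those end populations came from pooled Saccharomyces cerevisiae strains carrying tRNA-Arg(CCU) gene variants at the native locus, competed in YPD at 37°C for 24 hours. Fitness relative to wild type was worked out from changes in genotype frequencies. Genotypes needed ≥ 100 starting reads, and estimates < 0.5 were set to 0.5.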
GUUCCGUUGGCGUAAUGGUAACGCGUCCCCCUCCUAAGGAGAAGACUGCGGGUUCGAGUCCCAUACGGAGCG [U28C G63A A70G]: the yeast fitness was determined as 0.685.
For the variant GUUCCGUUGGCGUAAUGGUAACGCGUCGCCCACCUAACGAGAAGACUGCGGGUUCGAGUCCCGUCCCGAACG [U28G U32A G38C A65C G67C], the yeast fitness is not above 0.5.
Turning to GUUCCGUUGGCGUAAUGGUAACGCGUCGCCCUCCUAACGAGAAGACUGCGGGUUCGAGUCCGGUAUGGAACG [U28G G38C C62G C66U], the yeast fitness is not above 0.5.
GUUCCGUUGGCGUAAUGGUAACGCGUCUACCUCCUAUCGCGACGAUUGCGGGUUCGAGUCCCGUACGGAACG [C29A A37U G38C A40C A43C C46U]: the yeast fitness stood at 0.599.
As for GUUCCGUUGGCGUAAUGGUAACGCGUCGCCCUCCUAAGGAGAAGACUGCGGGUGCGAGUCCCGUCCAGAACG [U28G U54G A65C G67A], the yeast fitness is not above 0.5.
Take GUUCCGUUGGCGUAAUGGUAACGCGUCGCCCUCCUAAGGAGAAGACUGCGGGUUCGAGUCCCGUACGGUACG [U28G A69U]: the yeast fitness came out at 0.789.
Consider GUUCCGUUGGCGUAAUGGUAACGCGUCGCCCUCCUAAGGAGAGGACUGCGGGUUCGAGUCCCGUACGGAACG [U28G A43G], for which the yeast fitness worked out at 0.643.
As for GUUCCGUUGGCGUAAUGGUAACGCGUCUACCUCCUAAGGAGAAGACUGCGGGUUCGAGUCCCGUACGGAACG [C29A], the yeast fitness was found to be 0.631.
As for GUUCCGUUGGCGUAAUGGUAACGCGUCGCCCUCCUAAGGACAAGACUGCGGGUUGGAGUCCCGUACGGAUCG [U28G G41C C55G A70U], the yeast fitness was not above 0.5.
Turning to GUUCCGUUGGCGUAAUGGUAACGCGUCGCCCACCUAAGGAGACGACUGCGGGUUCGAGUCCCGUACGGAACG [U28G U32A A43C], the yeast fitness was not above 0.5.
Then GUUCCGUUGGCGUAAUGGUAACGCGUCGCCCUCCUAAGGUGAUGACUGCGGGUUCGAGUCCCGUACGGAACG [U28G A40U A43U], with 0.878.
Take GUUCCGUUGGCGUAAUGGUAACGCGUCUACCUCCUUAGGUGAAGACUGCGGGUUUAAGCCCCGUACGGAACG [C29A A36U A40U C55U G56A U59C]: the yeast fitness was not above 0.5.
In the case of GUUCCGUUGGCGUAAUGGUAACGCGUCGCCCUCCCAAGGAGAAGACUGCGGGUUCGAGUCCCGUACGGAACG [U28G U35C], the yeast fitness is 0.758.
On to GUUCCGUUGGCGUAAUGGUAACGCGUCGCCCUCCUAAGGAGAAGACUGCGGGUUCGAGUCACGUACGGAACG [U28G C61A], for which the yeast fitness stood at 0.561.
To GUUCCGUUGGCGUAAUGGUAACGCGUCGCCCUCCUAAGGAGAAGACUGCGGGUUCGAGUCCCGUCCGGAACG [U28G A65C] belongs 0.669.
Turning to GUUCCGUUGGCGUAAUGGUAACGCGUCCCCCUCCUAAGGAGAAGACUGCGGGUUCGACUCCGGUACGGAUCG [U28C G58C C62G A70U], the yeast fitness was not above 0.5.
Regarding GUUCCGUUGGCGUAAUGGUAACGCGUCGCCCUCCUAAGGAGCAGACUGCGGGUUCGCGUCCCGUACGGAACG [U28G A42C A57C], the yeast fitness is 0.627.
Consider GUUCCGUUGGCGUAAUGGUAACGCGUCGCCCUCCUAAGGAGAAGACUGCGGGUUCGAGUGCCGUACGGAACG [U28G C60G], for which the yeast fitness is 0.603.
Regarding GUUCCGUUGGCGUAAUGGUAACGCGUCGCCAUCCUAAGGAGAAGACUGCGGGUUCGAGUCUCGUACGGAACG [U28G C31A C61U], the yeast fitness is not above 0.5.
Then GUUCCGUUGGCGUAAUGGUAACGCGUCUACCUCCUAAGGAGUAGACUGCGGGUUCGAGUCCCGCACGGCACG [C29A A42U U64C A69C], with not above 0.5; and GUUCCGUUGGCGUAAUGGUAACGCGUCGCCCUCCUAAGGAGAAGACUGCGGGUUCGAGUCCCGUACGGAGCG [U28G A70G], with 0.826.
Then GUUCCGUUGGCGUAAUGGUAACGCGUCUACCUCCUACGGUGAAGACUGCGGGUUCGAGUCCCAUACGGAACG [C29A A37C A40U G63A], with 0.519; and GUUCCGUUGGCGUAAUGGUAACGCGUCGCCCUCCUGAGGAGAAGACUGCGAGUUCGAGUCCCGUACGGAACG [U28G A36G G51A], with not above 0.5.
As to GUUCCGUUGGCGUAAUGGUAACGCGUCGACCUCCUAAGGAGAAGACUGCGGGUUCGAGUCCCGUAUGGAACG [U28G C29A C66U], the yeast fitness was not above 0.5.
In the case of GUUCCGUUGGCGUAAUGGUAACGCGUCCCCCUCCUAAGGAGAAGACUGCGGGUUCGAGGCCCGUACGGAACG [U28C U59G], the yeast fitness came to 0.852.
For the variant GUUCCGUUGGCGUAAUGGUAACGCGUCUACCUCCUACGGAGAAGCCAGCGGGUUCGAGUCCCGUACGGAACG [C29A A37C A45C U47A], the yeast fitness amounted to 0.573.
For GUUCCGUUGGCGUAAUGGUAACGCGUCUACCUCCUAUGGAGACGACUGCGGGUUCGAGUCCCGUACGGAACG [C29A A37U A43C], the yeast fitness is 0.733.
On to GUUCCGUUGGCGUAAUGGUAACGCGUCGCCCUCCUAAGGUGAAGACUGCGGGUUCGAGCCCCGUACGGAACG [U28G A40U U59C], for which the yeast fitness was 0.576.
On to GUUCCGUUGGCGUAAUGGUAACGCGUCUACCUCCUAAGGUGAAGACUGCGGGUUCGAGUCCCGUACGGAACG [C29A A40U], for which the yeast fitness is 0.684.
On to GUUCCGUUGGCGUAAUGGUAACGCGUCUACCUCCUAAGGCGAAGACUGCGGGUUCGAGUCCCGUACGGAACG [C29A A40C], for which the yeast fitness came to 0.741.
GUUCCGUUGGCGUAAUGGUAACGCGUCCCCCCCCUAAGGAGAAGACUGCGGGUUCGAGUCCAGUACGGAACG [U28C U32C C62A]: the yeast fitness is not above 0.5.
In the case of GUUCCGUUGGCGUAAUGGUAACGCGUCUACCUCCUUAGGAGAAGACUGCGGGUUCGAGUCCCGUACGGAACG [C29A A36U], the yeast fitness was not above 0.5.
As for GUUCCGUUGGCGUAAUGGUAACGCGUCUACCUCCUAAGGAGUAGACUGCGGGUUCGAGUCCCGUACGGAACG [C29A A42U], the yeast fitness stood at 0.632.
On to GUUCCGUUGGCGUAAUGGUAACGCGUCGCCCUCCUAAGGAGAAGAGUGUGGGUUCGAGUCCCGUACGGCACG [U28G C46G C49U A69C], for which the yeast fitness was not above 0.5.
To GUUCCGUUGGCGUAAUGGUAACGCGUCGCCCUCCUAAAGAGAAGACUGCGGGUUCGAGUGCCGUCCGGCACG [U28G G38A C60G A65C A69C] belongs 0.618; to GUUCCGUUGGCGUAAUGGUAACGCGUCGACCUCCUAAGGAGAAGACUGCGGCUUCGUGUCCCGUACGGAACG [U28G C29A G52C A57U], not above 0.5.
For GUUCCGUUGGCGUAAUGGUAACGCGUCUACCUCCUAAGGAGACGACUGCGGGUUCGAGUCCCGUACGGAACG [C29A A43C], the yeast fitness amounted to 0.748.
Take GUUCCGUUGGCGUAAUGGUAACGCGUCUACCUCCUAGGGAGAAGACUGAGGGUUCGAGUCCCGCACGAAACG [C29A A37G C49A U64C G68A]: the yeast fitness was not above 0.5.
